Measured values reported in ChEMBL document CHEMBL1129428 (J Med Chem, 1996).

What was measured:
Rattus norvegicus [1] = assay: Compound was tested for anticonvulsant activity after Oral Administration into rat by using MES screen test after 4 hr; assay type: functional
Summary of the method: (§1)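 Rats dosed orally, typically at 50 mg/kg first, then mostly 12.5 mg/kg (some compounds at 30 mg/kg), and tested by maximal electroshock. Four rats per compound, scored at 0.25, 0.5, 1, 2 and 4 h as the number of rats protected out of 4.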

Mus musculus [2] = assay: Compound was tested for toxicity after intraperitoneal injection into mice by using toxicity screen test after 4 hr; assay type: organism-based; conditions: in vivo, ip
Summary of the method: (§2)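 Mice injected intraperitoneally at 30, 100 and 300 mg/kg and examined 0.5 and 4 h afterwards. Each entry is the minimum dose giving activity (MES protection, scPTZ protection, or rotorod failure for neurotoxicity) in half or more of the mice. Activity is called absent if nothing occurs at 300 mg/kg.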

[3] = Protection index = TD50/ED50; assay type: ADME; conditions: read-out: PI
[4] = Protection index = TD50/ED50 (MES); conditions: mouse, in vivo; read-out: PI
Mus musculus [5] = assay: Anticonvulsant activity after intraperitoneal injection into mice by using MES screen test after 0.5 hr; assay type: functional
[6] = Compound was tested for toxicity after intraperitoneal injection into mice by using neurotoxicity screen test after 1 hr; assay type: organism-based; conditions: mouse, in vivo, ip
Summary of the method: (§3)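 Quantitative intraperitoneal mouse testing in the MES, scPTZ or rotorod neurotoxicity screens at the peak time given for each compound (0.25–2 h). ED50 or TD50 reported in mg/kg with 95% CI and slope (SE).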

Rattus norvegicus [7] = assay: Compound was tested for anticonvulsant activity after Oral Administration into Rats by using MES screen test after 2h,dose 30 mg/kg; number of rats out of four which were protected; assay type: functional
Summary of the method: (§4)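 Rats received the compound orally. […] Rats were tested in the MES screen at 0.25, 0.5, 1, 2 and 4 h. Each value is the number of rats protected out of 4. The test followed NINDS procedures.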

Rattus norvegicus [8] = assay: Compound was tested for anticonvulsant activity after Oral Administration into Rats by using MES screen test after 0.5h,dose 30 mg/kg; number of rats out of four which were protected; assay type: functional; summary of the method: as §4
Mus musculus [9] = assay: Anticonvulsant activity after intraperitoneal injection into mice by using MES screen test after 0.25 hr; assay type: functional
Mus musculus [10] = assay: Compound was tested for anticonvulsant activity after intraperitoneal injection into mice by using scPTZ screen test after 0.25 hr; assay type: functional; conditions: ip; summary of the method: as §3
Rattus norvegicus [11] = assay: Compound was tested for anticonvulsant activity after Oral Administration into Rats by using MES screen test after 4h,dose 30 mg/kg; number of rats out of four which were protected; assay type: functional; summary of the method: as §4
Mus musculus [12] = assay: Toxicity after intraperitoneal injection into mice by using toxicity screen test after 0.5 hr; assay type: organism-based; conditions: in vivo, ip; summary of the method: as §2
Mus musculus [13] = assay: Anticonvulsant activity after intraperitoneal injection into mice measured in a maximal electroshock scree (MES) screen; assay type: functional
Rattus norvegicus [14] = assay: Compound was tested for anticonvulsant activity after Oral Administration into Rats by using MES screen test after 1h,dose 30 mg/kg; number of rats out of four which were protected; assay type: functional; summary of the method: as §4
Rattus norvegicus [15] = assay: Compound was tested for anticonvulsant activity after Oral Administration into Rats by using MES screen test after 0.25h,dose 30 mg/kg; number of rats out of four which were protected; assay type: functional; summary of the method: as §4
Rattus norvegicus [16] = assay: Compound was tested for anticonvulsant activity after Oral Administration into Rats by using MES screen test after 0.25h,dose 12.5 mg/kg; number of rats out of four which were protected; assay type: functional; summary of the method: as §4
[17] = Compound was tested for toxicity after oral administration in rat by using neurotoxicity screen test after 4 hr; assay type: organism-based; conditions: in vivo
Summary of the method: (§5)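 Rat neurotoxicity after oral dosing, observed at 0.25, 0.5, 1, 2, 4, 6, 8 and 24 h (8 h omitted for one compound).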

Mus musculus [18] = assay: Compound was tested for anticonvulsant activity after intraperitoneal injection into mice by using MES screen test after 1 hr; assay type: functional; conditions: ip; summary of the method: as §3
Mus musculus [19] = assay: Compound was tested for anticonvulsant activity after intraperitoneal injection into mice by using scPTZ screen test after 1 hr; assay type: functional; conditions: ip; summary of the method: as §3
Rattus norvegicus [20] = assay: Compound was tested for anticonvulsant activity after Oral Administration into Rats by using MES screen test after 2h,dose 12.5 mg/kg; number of rats out of four which were protected; assay type: functional; summary of the method: as §4
Rattus norvegicus [21] = assay: Compound was tested for anticonvulsant activity after Oral Administration into Rats by using MES screen test after 4h,dose 12.5 mg/kg; number of rats out of four which were protected; assay type: functional; summary of the method: as §4
[22] = Compound was tested for toxicity after intraperitoneal injection into mice by using neurotoxicity screen test after 2 hr; assay type: organism-based; conditions: mouse, in vivo, ip; summary of the method: as §3
Mus musculus [23] = assay: Anticonvulsant activity after intraperitoneal injection into mice by using scPTZ screen after 0.5 hr; assay type: functional
[24] = Partition coefficient (logP); assay type: physicochemical; conditions: octanol/water
Summary of the method: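 Partition between 1-octanol and buffer at pH 7.4, with solutions prepared in 1-octanol before buffer is added. Quantified by UV, using λmax and ε values measured in 1-octanol.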

Rattus norvegicus [25] = assay: Compound was tested for anticonvulsant activity after Oral Administration into rat by using MES screen test after 2 hr; assay type: functional; summary of the method: as §1
Rattus norvegicus [26] = assay: Compound was tested for anticonvulsant activity after Oral Administration into Rats by using MES screen test after 1h,dose 12.5 mg/kg; number of rats out of four which were protected; assay type: functional; summary of the method: as §4
Rattus norvegicus [27] = assay: Anticonvulsant activity after oral administration into rats; assay type: functional; set-up: concentration or dose not given beside the values
Mus musculus [28] = assay: Anticonvulsant activity after intraperitoneal injection into mice by using scPTZ screen test after 4 hr; assay type: functional
[29] = Protection index = TD50/ED50 (MES); assay type: ADME, organism-based; conditions: rat, in vivo; read-out: PI
Rattus norvegicus [30] = assay: Compound was tested for anticonvulsant activity after Oral Administration into rat by using MES screen test after 0.5 hr; assay type: functional; summary of the method: as §1
[31] = Compound was tested for toxicity after oral administration in rat by using neurotoxicity screen test after 2 hr; assay type: organism-based; conditions: in vivo; summary of the method: as §5
Rattus norvegicus [32] = assay: Compound was tested for anticonvulsant activity after Oral Administration into Rats by using MES screen test after 0.25h,dose 12.5 mg/kg; No activity was demonstarted; assay type: functional, organism-based; set-up: dose 12.5 mg/kg; summary of the method: as §4
Mus musculus [33] = assay: Compound was tested for anticonvulsant activity after intraperitoneal injection into mice by using MES screen test after 4 hr; assay type: functional; conditions: ip; summary of the method: as §2
[34] = Compound was tested for toxicity after intraperitoneal injection into mice by using neurotoxicity screen test after 4 hr; assay type: organism-based; conditions: mouse, in vivo, ip; summary of the method: as §2
Rattus norvegicus [35] = assay: Compound was tested for anticonvulsant activity after Oral Administration into Rats by using MES screen test after 4h,dose 12.50 mg/kg; number of rats out of four which were protected; assay type: functional; conditions: dose 12.5 mg/kg; summary of the method: as §4
Rattus norvegicus [36] = assay: Compound was tested for anticonvulsant activity after Oral Administration into Rats by using MES screen test after 1h,dose 12.50 mg/kg; number of rats out of four which were protected; assay type: functional; conditions: dose 12.5 mg/kg; summary of the method: as §4
Rattus norvegicus [37] = assay: Compound was tested for anticonvulsant activity after Oral Administration into Rats by using MES screen test after 0.5h,dose 12.50 mg/kg; number of rats out of four which were protected; assay type: functional; conditions: dose 12.5 mg/kg; summary of the method: as §4
Mus musculus [38] = assay: Compound was tested for anticonvulsant activity after intraperitoneal injection into mice by using MES screen test after 0.5 hr; assay type: functional; conditions: ip; summary of the method: as §2
Rattus norvegicus [39] = assay: Compound was tested for anticonvulsant activity after Oral Administration into Rats by using MES screen test after 2h,dose 12.50 mg/kg; number of rats out of four which were protected; assay type: functional; conditions: dose 12.5 mg/kg; summary of the method: as §4
Rattus norvegicus [40] = assay: Compound was tested for anticonvulsant activity after Oral Administration into Rats by using MES screen test after 0.25h,dose 12.50 mg/kg; number of rats out of four which were protected; assay type: functional; conditions: dose 12.5 mg/kg; summary of the method: as §4
Rattus norvegicus [41] = assay: Compound was tested for anticonvulsant activity after Oral Administration into Rats by using MES screen test after 0.5h,dose 30 mg/kg; No activity was demonstarted; assay type: functional, organism-based; set-up: dose 30 mg/kg; summary of the method: as §4
Rattus norvegicus [42] = assay: Compound was tested for anticonvulsant activity after Oral Administration into Rats by using MES screen test after 4h,dose 30 mg/kg; No activity was demonstarted; assay type: functional, organism-based; set-up: dose 30 mg/kg; summary of the method: as §4
Rattus norvegicus [43] = assay: Compound was tested for anticonvulsant activity after Oral Administration into Rats by using MES screen test after 0.25h,dose 30 mg/kg; No activity was demonstarted; assay type: functional, organism-based; set-up: dose 30 mg/kg; summary of the method: as §4
Rattus norvegicus [44] = assay: Compound was tested for anticonvulsant activity after Oral Administration into Rats by using MES screen test after 1h,dose 30 mg/kg; No activity was demonstarted; assay type: functional, organism-based; set-up: dose 30 mg/kg; summary of the method: as §4
Rattus norvegicus [45] = assay: Compound was tested for anticonvulsant activity after Oral Administration into Rats by using MES screen test after 2h,dose 30 mg/kg; No activity was demonstarted; assay type: functional, organism-based; set-up: dose 30 mg/kg; summary of the method: as §4

logP [24] | SMILES | ED50 (Rattus norvegicus [1]) | Dose (Mus musculus [2]) | selectivity ratio [4] | Dose (Mus musculus [5]) | TD50 at 1 h [6] | Dose (Mus musculus [12]) | Dose (Mus musculus [13]) | Activity (Rattus norvegicus [16]) | Activity (Rattus norvegicus [20]) | Activity (Rattus norvegicus [21]) | Dose (Mus musculus [23]) | Activity (Rattus norvegicus [26]) | Activity (Rattus norvegicus [27]) | Dose (Mus musculus [28]) | also measured
1.96 | CC(=O)N/N=C/c1ccc(Oc2ccc(F)cc2)cc1 | – | 100 mg/kg | – | 30 mg/kg | – | 100 mg/kg | 30 mg/kg | 1 | 2 | 1 | 100 mg/kg | 2 | 4 | 100 mg/kg | selectivity ratio [29]: > 6.7; ED50 (Rattus norvegicus [30]): 18.7 mg/kg; TD50 at 2 h [31]: > 125 mg/kg
2.06 | NNC(=O)N/N=C/c1ccc(Oc2ccc(F)cc2)cc1 | – | 300 mg/kg | – | 300 mg/kg | – | – | 100 mg/kg | – | – | – | – | – | – | 300 mg/kg | Activity (Rattus norvegicus [41]): No activity; Activity (Rattus norvegicus [42]): No activity; Activity (Rattus norvegicus [43]): No activity; Activity (Rattus norvegicus [44]): No activity; Activity (Rattus norvegicus [45]): No activity

The remaining lines, values behind:

SMILES | logP [24] | ED50 (Rattus norvegicus [1]) | Dose (Mus musculus [2]) | selectivity ratio [4] | Dose (Mus musculus [5]) | TD50 at 1 h [6] | Dose (Mus musculus [12]) | Dose (Mus musculus [13]) | Activity (Rattus norvegicus [16]) | Activity (Rattus norvegicus [20]) | Activity (Rattus norvegicus [21]) | Dose (Mus musculus [23]) | Activity (Rattus norvegicus [26]) | Activity (Rattus norvegicus [27]) | Dose (Mus musculus [28]) | also measured
C/C(=N/NC(N)=O)c1ccc(Oc2ccccc2)cc1 | – | 9.73 mg/kg | 100 mg/kg | 8.09 | 30 mg/kg | 73.5 mg/kg | 100 mg/kg | 100 mg/kg | – | – | – | – | – | – | – | selectivity ratio [3]: 1.7; Activity (Rattus norvegicus [7]): 4; Activity (Rattus norvegicus [8]): 4; ED50 (Mus musculus [9]): 9.08 mg/kg; ED50 (Mus musculus [10]): 43.3 mg/kg; Activity (Rattus norvegicus [11]): 4; Activity (Rattus norvegicus [14]): 4; Activity (Rattus norvegicus [15]): 4
NC(=O)N/N=C/c1ccc(Sc2ccc(F)cc2)cc1 | 2.8 | – | 100 mg/kg | – | 30 mg/kg | – | 300 mg/kg | 30 mg/kg | 1 | 4 | 4 | 30 mg/kg | 4 | 3 | – | TD50 at 4 h [17]: 183 mg/kg; ED50 (Mus musculus [18]): 12.4 mg/kg; ED50 (Mus musculus [19]): > 120 mg/kg; TD50 at 2 h [22]: 88 mg/kg; ED50 (Rattus norvegicus [25]): 4.98 mg/kg
CC/C(=N/NC(N)=O)c1ccc(Oc2ccc(Br)cc2)cc1 | – | 4.39 mg/kg | 100 mg/kg | 7.82 | 30 mg/kg | – | 300 mg/kg | 30 mg/kg | – | 4 | 4 | 100 mg/kg | 4 | 2 | – | Activity (Rattus norvegicus [32]): No activity; ED50 (Mus musculus [33]): 6.71 mg/kg; TD50 at 4 h [34]: 52.5 mg/kg
NC(=O)N/N=C/c1ccc(Oc2cc(F)cc(F)c2)cc1 | – | – | 300 mg/kg | 5.58 | 30 mg/kg | 68.8 mg/kg | 300 mg/kg | 30 mg/kg | – | – | – | 100 mg/kg | – | – | – | Activity (Rattus norvegicus [35]): 4; Activity (Rattus norvegicus [36]): 4; Activity (Rattus norvegicus [37]): 3; ED50 (Mus musculus [38]): 12.3 mg/kg; Activity (Rattus norvegicus [39]): 4; Activity (Rattus norvegicus [40]): 1
